Measurements published in ChEMBL document CHEMBL4316597, “Design, Synthesis, and Biological Evaluation of Itaconic Acid Derivatives as Potential Anti-Influenza Agents” (J Med Chem, 2019).
pEC50: −log10 of the molar value.

Key:
[1] = Selectivity ratio of CC50 for MDCK cells to EC50 for Influenza A virus (A/WSN/33); type: toxicity; conditions: dog, read-out: Ratio CC50/EC50
Procedure, shortened: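 SI is calculated as CC50 (MDCK, 72 h MTT) divided by EC50 (72 h crystal-violet CPE assay in MDCK).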

Influenza A virus = assay: Antiviral activity against Influenza A virus (A/WSN/33) infected in MDCK cells assessed as reduction in virus-induced cytopathic effect after 72 hrs by crystal violet-staining based assay; type: functional, organism-based; conditions: A/WSN/1933(H1N1)
Procedure, shortened: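 Cells seeded at 2 × 10^4/well in E10 (DMEM, 10% FBS), 16–24 h at 37 °C/5% CO2, washed with DPBS, then infected at nine-fold TCID50 with or without serial compound concentrations. Influenza is run in MDCK and enterovirus/rhinovirus in RD. Incubated 72 h, fixed in 4% paraformaldehyde, stained with 0.1% crystal violet, and read for cell density. EC50 = 50% CPE inhibition by Reed–Muench; mean ± S.D. of at least three runs.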

[2] = Cytotoxicity against MDCK cells assessed as cell death after 72 hrs by MTT assay; type: cell-based, Canis lupus familiaris; conditions: dog
Procedure, shortened: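 MDCK or RD cells at 2 × 10^4/well in E10, overnight at 37 °C/5% CO2, DPBS wash, then exposed to graded compound concentrations for 72 h. MTT added for 3 h, formazan dissolved in DMSO, absorbance read at 570 nm. CC50 (50% cell death) by Reed–Muench.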

C=C(CC(=O)Nc1ccc(Br)cc1Br)C(=O)Nc1ccc(Br)cc1Br
selectivity ratio [1]: > 2 | pEC50 (Influenza A virus): 4.38 | CC50 at 72 h [2]: > 110 µM

C=C(CC(=O)Nc1ccc(C(F)(F)F)cc1F)C(=O)O
pEC50 (Influenza A virus): < 4.30 | CC50 at 72 h [2]: > 110 µM

O=C(/C=C\n1cnc(-c2cc(C(F)(F)F)cc(C(F)(F)F)c2)n1)NNc1ccccn1 [VERDINEXOR]
selectivity ratio [1]: 9.69 | pEC50 (Influenza A virus): 5.48 | CC50 at 72 h [2]: 31.8 µM

C=C(CC(=O)Nc1ccc(F)cc1C(F)(F)F)C(=O)Nc1ccc(F)cc1C(F)(F)F
pEC50 (Influenza A virus): < 4.30 | CC50 at 72 h [2]: > 110 µM

C=C(CC(=O)Nc1cc(F)ccc1F)C(=O)Nc1cc(F)ccc1F
selectivity ratio [1]: 26 | pEC50 (Influenza A virus): 5.90 | CC50 at 72 h [2]: 32.8 µM

C=C(CC(=O)NCc1ccc(F)cc1F)C(=O)NCc1ccc(F)cc1F
pEC50 (Influenza A virus): < 4.30 | CC50 at 72 h [2]: > 110 µM

C=C(CC(=O)Nc1ccccc1C(F)(F)F)C(=O)O
pEC50 (Influenza A virus): < 4.30 | CC50 at 72 h [2]: > 110 µM

C=C(CC(=O)Nc1ccc(Br)cc1F)C(=O)Nc1ccc(Br)cc1F
selectivity ratio [1]: > 111 | pEC50 (Influenza A virus): 6.00 | CC50 at 72 h [2]: > 110 µM

C=C(CC(=O)Nc1ccccc1C(F)(F)F)C(=O)Nc1ccccc1C(F)(F)F
pEC50 (Influenza A virus): < 4.30 | CC50 at 72 h [2]: > 110 µM

C=C(CC(=O)Nc1cc(OC)ccc1F)C(=O)Nc1cc(OC)ccc1F
selectivity ratio [1]: > 229 | pEC50 (Influenza A virus): 6.32 | CC50 at 72 h [2]: > 110 µM

C=C(CC(=O)Nc1cc(C(F)(F)F)ccc1F)C(=O)Nc1cc(C(F)(F)F)ccc1F
selectivity ratio [1]: 136 | pEC50 (Influenza A virus): 6.96 | CC50 at 72 h [2]: 15 µM

C=C(CC(=O)Nc1ccc(F)cc1Br)C(=O)Nc1ccc(F)cc1Br
selectivity ratio [1]: > 42 | pEC50 (Influenza A virus): 5.59 | CC50 at 72 h [2]: > 110 µM

C=C(CC(=O)Nc1cc(Cl)ccc1F)C(=O)O
pEC50 (Influenza A virus): < 4.30 | CC50 at 72 h [2]: > 110 µM
